Measurements: ChEMBL document CHEMBL4138271, “Crystal Structures and Human Leukemia Cell Apoptosis Inducible Activities of Parthenolide Analogues Isolated from Piptocoma rufescens” (J Nat Prod, 2018)
Activity calls are given as the source filed them. The calls are words filed in the database; no cut-off is given here.

What was measured:
EOL1 [1] = assay: Induction of apoptosis in human EOL-1 cells assessed as late apoptotic cells at 6 uM after 24 hrs by Annexin-V FITC/7-AAD staining based flow cytometric method (reference value: 0.535%); type: functional
MOLM-13 [2] = assay: Induction of apoptosis in human MOLM13 cells assessed as early apoptotic cells at 3 uM after 24 hrs by Annexin-V FITC/7-AAD staining based flow cytometric method (reference value: 11.8%); type: functional
MOLM-13 [3] = assay: Induction of apoptosis in human MOLM13 cells assessed as live cells at 3 uM after 24 hrs by Annexin-V FITC/7-AAD staining based flow cytometric method (reference value: 86.8%); type: functional
MOLM-13 [4] = assay: Synergistic antileukemic activity against human MOLM13 cells assessed as concentration required for <= 75% cell survival after 72 hrs in presence of midostaurin by CellTiter 96 AQueous One solution cell proliferation assay; type: functional
EOL1 [5] = assay: Induction of apoptosis in human EOL-1 cells assessed as necrotic cells at 6 uM after 24 hrs by Annexin-V FITC/7-AAD staining based flow cytometric method (reference value: 0.032%); type: functional
MOLM-13 [6] = assay: Induction of apoptosis in human MOLM13 cells assessed as late apoptotic cells at 6 uM after 24 hrs by Annexin-V FITC/7-AAD staining based flow cytometric method (reference value: 1.43%); type: functional
HT-29 = assay: Cytotoxicity against human HT-29 cells after 72 hrs by MTS assay; type: functional, cell-based; settings: HT-29, 72 h
MOLM-13 [7] = assay: Induction of apoptosis in human MOLM13 cells assessed as necrotic cells at 3 uM after 24 hrs by Annexin-V FITC/7-AAD staining based flow cytometric method (reference value: 0%); type: functional
EOL1 [8] = assay: Induction of apoptosis in human EOL-1 cells assessed as live cells at 6 uM after 24 hrs by Annexin-V FITC/7-AAD staining based flow cytometric method (reference value: 97.5%); type: functional
EOL1 [9] = assay: Synergistic antileukemic activity against human EOL-1 cells assessed as concentration required for <= 75% cell survival after 72 hrs in presence of midostaurin by CellTiter 96 AQueous One solution cell proliferation assay; type: functional
EOL1 [10] = assay: Induction of apoptosis in human EOL-1 cells assessed as live cells at 12 uM after 24 hrs by Annexin-V FITC/7-AAD staining based flow cytometric method (reference value: 97.5%); type: functional
MOLM-13 [11] = assay: Induction of apoptosis in human MOLM13 cells assessed as live cells at 12 uM after 24 hrs by Annexin-V FITC/7-AAD staining based flow cytometric method (reference value: 86.8%); type: functional
EOL1 [12] = assay: Induction of apoptosis in human EOL-1 cells assessed as early apoptotic cells at 12 uM after 24 hrs by Annexin-V FITC/7-AAD staining based flow cytometric method (reference value: 1.94%); type: functional
MOLM-13 [13] = assay: Induction of apoptosis in human MOLM13 cells assessed as necrotic cells at 6 uM after 24 hrs by Annexin-V FITC/7-AAD staining based flow cytometric method (reference value: 0%); type: functional
EOL1 [14] = assay: Induction of apoptosis in human EOL-1 cells assessed as caspase-3 activation at 10 uM after 72 hrs by immunoblotting analysis; type: functional, cell-based
Method in brief: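 EOL-1 cells (RPMI 1640, 10% FBS, 37 °C, 5% CO2) exposed 72 h; compounds at 10 μM, PKC412 at 10 nM. Harvested, PBS-washed, lysed in hypertonic NP-40 buffer with protease/phosphatase inhibitors; SDS-PAGE, PVDF transfer, rabbit monoclonal cleaved caspase-3 (Asp175) antibody 12 h, secondary 1 h, chemiluminescent detection; β-actin loading control. Representative blots of three independent experiments.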

EOL1 [15] = assay: Induction of apoptosis in human EOL-1 cells assessed as early apoptotic cells at 3 uM after 24 hrs by Annexin-V FITC/7-AAD staining based flow cytometric method (reference value: 1.94%); type: functional
MOLM-13 [16] = assay: Induction of apoptosis in human MOLM13 cells assessed as necrotic cells at 12 uM after 24 hrs by Annexin-V FITC/7-AAD staining based flow cytometric method (reference value: 0%); type: functional
EOL1 [17] = assay: Induction of apoptosis in human EOL-1 cells assessed as late apoptotic cells at 12 uM after 24 hrs by Annexin-V FITC/7-AAD staining based flow cytometric method (reference value: 0.535%); type: functional
MOLM-13 [18] = assay: Cytotoxicity against human MOLM13 cells after 72 hrs by MTS assay; type: functional, cell-based; settings: MOLM-13, 72 h
EOL1 [19] = assay: Induction of apoptosis in human EOL-1 cells assessed as necrotic cells at 3 uM after 24 hrs by Annexin-V FITC/7-AAD staining based flow cytometric method (reference value: 0.032%); type: functional
MOLM-13 [20] = assay: Induction of apoptosis in human MOLM13 cells assessed as late apoptotic cells at 3 uM after 24 hrs by Annexin-V FITC/7-AAD staining based flow cytometric method (reference value: 1.43%); type: functional
[21] = target: Transcription factor p65 (Homo sapiens) (UniProt Q04206); assay: Inhibition of NFkappaB p65 in human MOLM13 cells at 10 uM after 72 hrs by immunoblotting method; type: cell-based
Method in brief: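 MOLM-13 or EOL-1 cells treated 72 h at 10 μM. Cells washed in ice-cold PBS and lysed in hypertonic NP-40 buffer (10 mM HEPES pH 7.5, 0.5 M NaCl) with protease/phosphatase inhibitors. Protein measured by BCA; SDS-PAGE onto PVDF. Probed 12 h with rabbit monoclonal NF-κB-p65 antibody, goat β-actin as loading control, then chemiluminescence. Blots representative of three independent experiments.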

EOL1 [22] = assay: Induction of apoptosis in human EOL-1 cells assessed as live cells at 3 uM after 24 hrs by Annexin-V FITC/7-AAD staining based flow cytometric method (reference value: 97.5%); type: functional
MOLM-13 [23] = assay: Induction of apoptosis in human MOLM13 cells assessed as late apoptotic cells at 12 uM after 24 hrs by Annexin-V FITC/7-AAD staining based flow cytometric method (reference value: 1.43%); type: functional
EOL1 [24] = assay: Induction of apoptosis in human EOL-1 cells assessed as late apoptotic cells at 3 uM after 24 hrs by Annexin-V FITC/7-AAD staining based flow cytometric method (reference value: 0.535%); type: functional
MOLM-13 [25] = assay: Induction of apoptosis in human MOLM13 cells assessed as live cells at 6 uM after 24 hrs by Annexin-V FITC/7-AAD staining based flow cytometric method (reference value: 86.8%); type: functional
EOL1 [26] = assay: Cytotoxicity against human EOL-1 cells after 72 hrs by MTS assay; type: functional, cell-based; settings: EOL1, 72 h
EOL1 [27] = assay: Induction of apoptosis in human EOL-1 cells assessed as necrotic cells at 12 uM after 24 hrs by Annexin-V FITC/7-AAD staining based flow cytometric method (reference value: 0.032%); type: functional
MOLM-13 [28] = assay: Induction of apoptosis in human MOLM13 cells assessed as early apoptotic cells at 6 uM after 24 hrs by Annexin-V FITC/7-AAD staining based flow cytometric method (reference value: 11.8%); type: functional
MOLM-13 [29] = assay: Induction of apoptosis in human MOLM13 cells assessed as caspase-3 activation at 10 uM after 72 hrs by immunoblotting analysis; type: functional, cell-based
Method in brief: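 MOLM-13 cells treated 72 h with test compounds at 10 μM or PKC412 at 10 nM. Cells washed in ice-cold PBS, lysed at 10^8 cells/mL in NP-40 hypertonic buffer (pH 7.5) with protease/phosphatase inhibitors, then run on SDS-PAGE and PVDF. Blots probed 12 h with rabbit monoclonal cleaved caspase-3 (Asp175), β-actin as loading control. Representative of three independent experiments.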

EOL1 [30] = assay: Induction of apoptosis in human EOL-1 cells assessed as early apoptotic cells at 6 uM after 24 hrs by Annexin-V FITC/7-AAD staining based flow cytometric method (reference value: 1.94%); type: functional
MOLM-13 [31] = assay: Induction of apoptosis in human MOLM13 cells assessed as early apoptotic cells at 12 uM after 24 hrs by Annexin-V FITC/7-AAD staining based flow cytometric method (reference value: 11.8%); type: functional

Sequence of Transcription factor p65 (Homo sapiens) (Q04206 whole entry): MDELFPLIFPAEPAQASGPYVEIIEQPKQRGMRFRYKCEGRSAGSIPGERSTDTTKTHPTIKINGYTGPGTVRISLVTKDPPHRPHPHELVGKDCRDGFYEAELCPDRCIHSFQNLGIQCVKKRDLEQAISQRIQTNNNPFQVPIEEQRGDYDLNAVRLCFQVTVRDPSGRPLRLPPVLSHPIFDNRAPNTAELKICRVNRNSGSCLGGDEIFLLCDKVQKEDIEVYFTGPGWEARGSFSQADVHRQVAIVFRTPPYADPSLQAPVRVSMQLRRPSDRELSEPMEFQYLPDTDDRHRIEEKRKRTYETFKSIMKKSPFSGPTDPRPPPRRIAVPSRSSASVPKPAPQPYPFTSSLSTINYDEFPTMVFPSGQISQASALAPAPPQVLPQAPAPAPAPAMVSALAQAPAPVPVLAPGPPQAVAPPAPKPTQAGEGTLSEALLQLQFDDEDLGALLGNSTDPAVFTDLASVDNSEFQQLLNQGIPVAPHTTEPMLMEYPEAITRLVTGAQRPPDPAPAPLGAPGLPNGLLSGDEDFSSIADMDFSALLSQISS

Work on `C=C1C(=O)O[C@@H]2C[C@@H](C)CCC(=O)[C@](C)(OC(C)=O)C[C@H](OC(=O)/C(C)=C\C)[C@@H]12` yielded an Activity (EOL1 [1]) of 0.545%, an Activity (MOLM-13 [2]) of 4.46% and an Activity (MOLM-13 [3]) of 94.7%. For the same compound, the Activity (MOLM-13 [4]) was 4.9 µM, the Activity (EOL1 [5]) was 0.096% and the Activity (MOLM-13 [6]) was 1.19%. For the same compound, the IC50 (HT-29) was 3 µM, the Activity (MOLM-13 [7]) was 0.056% and the Activity (EOL1 [8]) was 97.7%. It also gave an Activity (EOL1 [9]) of 2.5 µM, an Activity (EOL1 [10]) of 93.4% and an Activity (MOLM-13 [11]) of 36.6%. For the same compound, the Activity (EOL1 [12]) was 1.4%, the Activity (MOLM-13 [13]) was 0.314% and the Activity (EOL1 [14]) was “Active”. The Activity (EOL1 [15]) was 1.64%, the Activity (MOLM-13 [16]) was 16.9% and the Activity (EOL1 [17]) was 4.7%. The IC50 (MOLM-13 [18]) was 10 µM, the Activity (EOL1 [19]) was 0.043% and the Activity (MOLM-13 [20]) was 0.817%. The inhibition [21] was “Active”, the Activity (EOL1 [22]) was 97.9% and the Activity (MOLM-13 [23]) was 39.7%. It also gave an Activity (EOL1 [24]) of 0.417%, an Activity (MOLM-13 [25]) of 93.6% and an IC50 (EOL1 [26]) of 8 µM. For the same compound, the Activity (EOL1 [27]) was 0.497%, the Activity (MOLM-13 [28]) was 4.87% and the Activity (MOLM-13 [29]) was “Active”. It also gave an Activity (EOL1 [30]) of 1.66% and an Activity (MOLM-13 [31]) of 6.8%.
